Published values collected from several papers.
Each line is one published result; the experiments were not run side by side.
Target: Cyclin-dependent kinase-like 1 (CDKL1, Homo sapiens, UniProt Q00532)

SMILES | test | setting | measurement | result
CCC1(CC)NC(=O)c2c(c3ccc(Cl)c(Cl)c3n2C)C1C#N (centres unmarked) | thermal stability, DSF | 10 µM | ΔTm | 0 °C
COc1cc(Cl)c(C(=O)N[C@@H](CN[C@H]2CC[C@@H](N)CC2)Cc2ccc(C#N)cc2)cc1-c1ccc(CN[C@H](C)c2ccc(C)cc2)o1 | enzyme activity, inhibitor | 1 µM | remaining activity | 101%
Cn1c2c(Cl)c(Cl)ccc2c2cc(N)[nH]c(=O)c21 | thermal stability, DSF | 10 µM | ΔTm | 0.3 °C
Nc1ncnc2occ(-c3ccc(NC(=O)Nc4cc(C(F)(F)F)ccc4F)cc3)c12 | cell-free assay | 20 µM | remaining signal | 0.55%
NS(=O)(=O)c1cc(NC(=O)C2(c3ccccc3Cl)CC2)ccc1Oc1cccc(Cl)c1 | binding, competition with immobilised ligand | 1 µM | remaining binding | 99%
Cc1ccc(C(=O)Nc2ccc(CN3CCN(C)CC3)c(C(F)(F)F)c2)cc1C#Cc1cnc2cccnn12 | enzyme activity | 23.5 nM | remaining activity | 85%
CN1CC(Oc2cnc(C#N)cc2-c2ccn3nc(NC(=O)C4CC4)cc3c2)C1 | enzyme activity, inhibitor | 1 µM | inhibition | 5%
CO[C@@H](C)c1c(Nc2ccc([C@@H](N(C)C(=O)C3CCS(=O)(=O)CC3)C(F)(F)F)cc2)cnc2cc(Cl)nn12 | cell-free assay, competition with immobilised ligand | 1 µM | remaining binding | 74%
